{"data": "Measurements from different studies", "target": "Platelet-derived growth factor receptor alpha (PDGFRA, Homo sapiens, UniProt P16234)", "note": "Each line is one published result; the experiments were not run side by side."}
{"SMILES": "O=C(c1ccc(Nc2ncc(Cl)c(-c3ccc(Cl)s3)n2)cc1)N1CCC(N2CCCC2)CC1", "observed": "binding", "technique": "competition with immobilised ligand", "tested at": "1 µM", "remaining binding [%]": 3.4}
{"SMILES": "COc1cnc(Nc2cccc(S(N)(=O)=O)c2)nc1N1CCN(c2ccccc2)CC1", "observed": "binding", "technique": "competition with immobilised ligand", "tested at": "1 µM", "remaining binding [%]": 85}
{"SMILES": "CC(C)(O)c1cncc(-c2nc3ccc(F)cc3n2C2CC2)c1", "observed": "cell-free assay", "technique": "competition with immobilised ligand", "tested at": "1 µM", "remaining binding [%]": 100}
{"SMILES": "O=C(NCC1CCOCC1)c1n[nH]cc1NC(=O)c1c(F)cccc1F", "observed": "binding", "technique": "competition with immobilised ligand", "tested at": "1 µM", "remaining binding [%]": 84}
{"SMILES": "CN(CCCC(F)(F)F)c1nccc(-c2cnn3ncccc23)n1", "observed": "binding", "tested at": "1 µM", "remaining binding [%]": 100}
{"SMILES": "C=CC(=O)N1CCC(C(=O)NCC(=O)N2CCN(c3nc(-c4cnc(N)nc4C(F)F)nc(N4CCOCC4)n3)CC2)CC1", "observed": "binding", "technique": "competition with immobilised ligand", "tested at": "1 µM", "remaining binding [%]": 91}
{"SMILES": "COc1ccc2c(c1)O[C@@H](c1ccc(OC)c(OC)c1)C[C@H]2NC(=O)C1(c2ccc3c(c2)OC(F)(F)O3)CC1", "observed": "cell-free assay", "technique": "competition with immobilised ligand", "tested at": "1 µM", "remaining binding [%]": 78}
{"SMILES": "CN(C)c1nccc(-c2cnc3ncccn23)n1", "observed": "binding", "tested at": "1 µM", "remaining binding [%]": 78}
{"SMILES": "COc1ncc2cc3ccccc3nc2c1C#N", "observed": "cell-free assay", "technique": "competition with immobilised ligand", "tested at": "5 µM", "remaining binding [%]": 83}
{"SMILES": "C[C@@H](c1ccc(-n2cnc3c(N)ncnc32)cc1)N1CCc2nn(C)c(Cc3ccccc3)c2C1=O", "observed": "binding", "technique": "competition with immobilised ligand", "tested at": "0.1 µM", "remaining binding [%]": 20}
{"SMILES": "CN(c1nccc(-c2cnn3ncccc23)n1)C1CC1", "observed": "binding", "tested at": "1 µM", "remaining binding [%]": 100}
{"SMILES": "c1cncc(-c2cccc(Nc3nccc(NC4CCCCC4)n3)c2)c1", "observed": "binding", "technique": "competition with immobilised ligand", "tested at": "10 µM", "remaining binding [%]": 11}
{"SMILES": "COC(=O)Nc1nc2ccc(C(=O)c3ccccc3)cc2[nH]1", "observed": "cell-free assay", "technique": "competition with immobilised ligand", "tested at": "10 µM", "remaining binding [%]": 7.8}
{"SMILES": "COc1ccnn2ncc(-c3ccnc(N(C)C)n3)c12", "observed": "binding", "tested at": "1 µM", "remaining binding [%]": 74}
{"SMILES": "COc1cccc(CNC(=O)c2nc3scc(COCc4ccc(C(=O)O)cc4)c3c(=O)[nH]2)c1", "observed": "cell-free assay", "technique": "competition with immobilised ligand", "tested at": "1 µM", "remaining binding [%]": 56.3}
{"SMILES": "N[C@@H]1CCN(c2nccc(-c3cnn4ncccc34)n2)C1", "observed": "binding", "tested at": "1 µM", "remaining binding [%]": 100}
{"SMILES": "CCOCCn1cc(C(=O)Nc2ccc(-n3nc(-c4cccnc4)cc3C(F)(F)F)cn2)ccc1=O", "observed": "cell-free assay", "technique": "competition with immobilised ligand", "tested at": "1 µM", "remaining binding [%]": 68}
{"SMILES": "C[C@H]1CCN(c2nccc(-c3cnn4ncccc34)n2)C1", "observed": "binding", "tested at": "1 µM", "remaining binding [%]": 83}
{"SMILES": "CC(C)(C)c1ccc(-c2nc(CBr)nn2-c2cccc(O)c2)cc1", "observed": "cell-free assay", "technique": "competition with immobilised ligand", "tested at": "10 µM", "remaining binding [%]": 83}
{"SMILES": "O=C(NCCCN1CCOCC1)c1ccc(Nc2nccc(-c3cc4ccccc4s3)n2)cc1", "observed": "binding", "technique": "competition with immobilised ligand", "tested at": "1 µM", "remaining binding [%]": 64}
{"SMILES": "C[C@H](c1cccc(C#N)c1)n1cc(Cl)cc(C(N)=O)c1=N", "observed": "cell-free assay", "technique": "competition with immobilised ligand", "tested at": "1 µM", "remaining binding [%]": 94}
{"SMILES": "C[C@@H]1CN(c2ccc3ncc(-c4ccc5[nH]nc(C6CC6)c5c4)n3n2)C[C@H](C)O1", "observed": "binding", "technique": "competition with immobilised ligand", "tested at": "50 nM", "remaining binding [%]": 81}
{"SMILES": "Cc1cc(C)c(-n2ccn3nc(-c4cccnc4)cc23)cc1NC(=O)c1cc(C#N)cc(S(F)(F)(F)(F)F)c1", "observed": "cell-free assay", "technique": "competition with immobilised ligand", "tested at": "0.1 µM", "remaining binding [%]": 67.4}
{"SMILES": "CCN1CCN(Cc2ccc(C(=O)Nc3ccc(C)c(Oc4ccc5c(c4)CC(=O)N5)c3)cc2C(F)(F)F)CC1", "observed": "binding", "technique": "competition with immobilised ligand", "tested at": "1 µM", "remaining binding [%]": 100}
{"SMILES": "COCCOc1nc(-c2ccc(Cl)nc2)nc2c1CN(C(=O)c1ncn3ccccc13)CC2", "observed": "cell-free assay", "technique": "competition with immobilised ligand", "tested at": "0.1 µM", "remaining binding [%]": 100}
{"SMILES": "O=C(c1ccc(Nc2ncc(Cl)c(-c3cc4ccccc4s3)n2)cc1)N1CCC(N2CCCC2)CC1", "observed": "binding", "technique": "competition with immobilised ligand", "tested at": "1 µM", "remaining binding [%]": 35}
